{"source": "paper PMC3667888", "about": "(Channels, 2013)", "format_in_all_cases": "cell-based", "key": {"[1]": {"target": "T1, Kv4.2 V261F/K318Q double mutant channels (co-injected with KChIP1b) (Rattus norvegicus, UniProt Q63881, K318Q/V261F)", "T1 sequence (Q63881 1-630 V261F/K318Q)": "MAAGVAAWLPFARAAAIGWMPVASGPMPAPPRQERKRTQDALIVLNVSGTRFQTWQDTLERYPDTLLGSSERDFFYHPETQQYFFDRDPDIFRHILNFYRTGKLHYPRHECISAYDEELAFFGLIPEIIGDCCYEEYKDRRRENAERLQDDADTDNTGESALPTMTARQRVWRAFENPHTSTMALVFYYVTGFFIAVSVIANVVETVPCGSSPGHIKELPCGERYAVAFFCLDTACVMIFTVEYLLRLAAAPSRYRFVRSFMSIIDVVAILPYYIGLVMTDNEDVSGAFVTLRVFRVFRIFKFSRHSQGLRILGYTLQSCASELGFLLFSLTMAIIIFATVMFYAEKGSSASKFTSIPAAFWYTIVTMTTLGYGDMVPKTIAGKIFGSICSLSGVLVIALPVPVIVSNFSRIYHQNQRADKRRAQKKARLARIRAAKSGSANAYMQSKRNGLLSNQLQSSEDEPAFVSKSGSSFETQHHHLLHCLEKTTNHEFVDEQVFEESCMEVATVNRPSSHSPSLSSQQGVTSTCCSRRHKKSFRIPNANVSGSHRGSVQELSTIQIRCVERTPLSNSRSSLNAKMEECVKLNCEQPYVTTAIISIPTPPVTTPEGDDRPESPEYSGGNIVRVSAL", "summary_of_the_method": "(§1)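 Xenopus oocytes co-expressing rat Kv4.2 (WT or mutant) with equimolar KChIP1b were recorded by two-electrode voltage clamp at room temperature. Peak conductance was calculated as G = I/(Vm − Vh), with Vh = −100 mV, and normalized to each cell's Gmax. It was plotted against step potential without and with 10 μM AA and fit to a first-order Boltzmann function to give V1/2 and slope.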"}, "[2]": {"target": "T2, Kv4.2 K318E mutant channels (co-injected with KChIP1b) (Rattus norvegicus, UniProt Q63881, K318E)", "T2 sequence (Q63881 1-630 K318E)": "T1 sequence (Q63881 1-630 V261F/K318Q) with F261V, Q318E", "test": "Two-electrode voltage clamp, K318E mutant Kv4.2/KChIP1b in Xenopus oocytes", "settings": "10 µM AA", "summary_of_the_method": "as §1"}, "[3]": {"target": "T3, Kv4.2 G314F mutant channels (co-injected with KChIP1b) (Rattus norvegicus, UniProt Q63881, G314F)", "T3 sequence (Q63881 1-630 G314F)": "T1 sequence (Q63881 1-630 V261F/K318Q) with F261V, G314F, Q318K", "test": "Two-electrode voltage clamp, G314F mutant Kv4.2/KChIP1b in Xenopus oocytes", "settings": "read-out: inhibition of the peak K+ current", "summary_of_the_method": "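Rat Kv4.2 (WT or QuikChange mutant) RNA co-injected equimolar with KChIP1b, 5–10 ng/oocyte, into Xenopus oocytes held 1–5 d at 17–19 °C. Two-electrode voltage clamp at room temperature in perfused Na/K methanesulfonate HEPES saline, pH 7.4–7.5, with P/−4 or P/−6 leak subtraction. Peak current at +40 mV (from −90 mV) after 10 min of 10 μM AA is expressed relative to pre-AA current. Mean ± SE, n = cells.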"}}, "note": "Substitutions are numbered along the chain they refer to.", "data": [{"smiles": "CCCCC/C=C\\C/C=C\\C/C=C\\C/C=C\\CCCC(=O)O", "note": "[AA, arachidonic acid]", "values": [{"measurement": "V1/2 of conductance-voltage curve with AA", "setting": "[1]; 10 µM AA", "result": "−19.1", "unit": "mV"}, {"measurement": "slope factor (k) of Boltzmann fit with AA", "setting": "[1]; 10 µM AA", "result": 8.4}, {"measurement": "Kd", "setting": "[1]; fitted Kd for AA inhibition of peak current, Hill equation, nH = 1, +40 mV", "result": 45.7, "unit": "µM"}, {"measurement": "V1/2 of conductance-voltage curve with AA", "setting": "[2]", "result": "−25.2", "unit": "mV"}, {"measurement": "shift in V1/2 in the presence of AA", "setting": "[2]", "result": "+5 mV"}, {"measurement": "slope factor (k) of Boltzmann fit with AA", "setting": "[2]", "result": 7.1}, {"measurement": "inhibition of peak K+ current by AA, effect of mutation", "setting": "[2]; 10 min", "result": "did not impair the inhibition of current by AA"}, {"measurement": "inhibition at 10 µM", "setting": "[3]", "result": 22, "unit": "%"}]}]}
